Compounds with a hit are over-represented: about 4.2% of the library has one in this group of screens.
WT yeast gro inh: growth inhibition of WT yeast, mitochondrial fusion screen. mitochondrial fusion phenotypic screen, WT strain. inhibition, % at 10 µM. actives 2.1% (n = 190,000); in the data active = inhibition above about 58%; tested in S. cerevisiae
Ins promoter up: MIN6 insulin promoter up-regulation. MIN6 insulin promoter-GFP reporter, high-content imaging; stronger effect = higher value. z-score at 5 µM. actives 0.3% (n = 190,000). AID 1625;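 active = z-score above 3 at 5 µM with at least 500 cells counted in the well; inconclusive = wells under 500 cells, flagged as cytotoxic or low count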
Autophagy HCS: modulators of autophagy. MEF GFP-LC3 puncta imaging; test concentration mostly 10 µM. calls only at 10 µM (by protocol). actives 0.98% (n = 190,000). AID 463193;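 active = percentage of spot-positive cells more than 3 SD above its plate mean, without a fluorescence outlier flag or 80% toxicity; inconclusive = no clear call, values can overlap the other calls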
KCC2 mod: modulates chloride dependent transport by human KCC2; Q9H2X9; KCC2 cells, thallium flux FluoZin-2 fluorescence; B-score of Tl+ flux slope (higher = more flux/activation; lower = inhibition) at 10 µM; actives 2.2% (n = 190,000);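 active = thallium flux slope and its plate-corrected score both differing from the plate sample mean at a set confidence after two filtering rounds, in either direction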;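 also: slope of fluorescence scaled to starting intensity during 10 to 20 s after thallium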
SKKanGAS inh: inhibitors of SKKanGAS S. pyogenes growth in kanamycin (SK-promoter or general growth effect) | actives 1.3% (n = 300,000) | inhibition, % at 7.5 µM | AID 1662 | BacTiter-Glo, 6 h;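 active = mean replicate score, as percent of positive control median, at least 50; inconclusive = mean below 50 but one replicate at or above 50; inactive = mean and every replicate below 50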;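 also: strain carries kanamycin resistance gene driven by streptokinase promoter and grows in 40 µg/ml kanamycin; loss of luminescence reflects streptokinase promoter inhibition or plain growth inhibition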
Rad51 HR inh: blocks human Rad51 in homologous recombination | hRad51 DNA strand exchange, fluorescence dequenching | inhibition, % at 10 µM | actives 0.085% (n = 200,000);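 active = inhibition above 40% at the single screening dose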
Target sequence (Q06609 whole entry, looked up): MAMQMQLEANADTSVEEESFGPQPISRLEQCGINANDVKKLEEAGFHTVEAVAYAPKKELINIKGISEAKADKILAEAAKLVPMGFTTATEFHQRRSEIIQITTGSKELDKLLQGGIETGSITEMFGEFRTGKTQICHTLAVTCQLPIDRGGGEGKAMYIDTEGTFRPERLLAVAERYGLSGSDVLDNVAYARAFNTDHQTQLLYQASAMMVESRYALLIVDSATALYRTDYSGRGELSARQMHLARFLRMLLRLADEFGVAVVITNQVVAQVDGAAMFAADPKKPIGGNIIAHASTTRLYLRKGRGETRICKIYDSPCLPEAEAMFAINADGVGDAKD
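material = hRad51 filaments on single-stranded DNA | timing = filaments 15 min 37 °C, then compound 30 min | signal = FRET fluorescence dequenching, excitation 485 nm, emission 520 nm | benchmarks = control wells and blank wells on each plate | evaluation = percent inhibition relative to plate controls and blanks | compound = 10 µM final, single point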
KCC2 secondary: confirmation of human KCC2 transport modulators; shares compounds with KCC2 mod; actives 15% (n = 3,700); normalised thallium flux (F/F0 slope) at 10 µM; AID 1713; HEK293-KCC2, thallium flux, FluoZin2 fluorescence; stronger effect = higher value;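 active = thallium flux slope above the same plate's solvent-only control mean plus 3 SD; inconclusive = the two replicate wells disagree; inactive = no significant difference from solvent-only control wells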
KCC2 bumet counter: thallium flux persisting under bumetanide in KCC2 cells, counter-screen secondary assay | shares compounds with KCC2 mod | HEK293-KCC2 + bumetanide/ouabain, thallium flux FluoZin2; stronger effect = higher value | normalized thallium flux at 10 µM | actives 49% (n = 3,700) | AID 1714;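 active = thallium entry rate above the same plate's blocked-transporter control wells by more than 3 SD; inconclusive = the two repeat wells disagree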;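 also: raw slope of fluorescence over initial fluorescence between 10 and 20 s after thallium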
KCC2 secondary2: KCC2 (human) modulation, second secondary assay. normalized thallium flux at 10 µM. actives 23% (n = 3,700). HEK293-KCC2, thallium flux FluoZin2 fluorescence; actives lie on both sides; F/F0 rise rate, 10–20 s post-thallium. shares compounds with KCC2 mod;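 active = thallium flux slope more than 3 SD above or below the plate's solvent-only control mean, mostly below; inconclusive = the two repeat wells disagreed; inactive = no significant shift from solvent-only controls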
HEK293 Tl flux: counter-screen for KCC2 modulators: effect in parental HEK293 cells; shares compounds with KCC2 mod; thallium flux FluoZin2, ouabain; baseline-ratio fluorescence slope, 10–20 s after thallium; thallium flux rate (normalised fluorescence) at 10 µM; actives 46% (n = 3,700); AID 1716;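 active = thallium flux rate significantly above the same plate's solvent-only control wells, beyond their mean plus 3 SD; inconclusive = the two replicate wells gave conflicting results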
KCC2 ouabain: modulates human KCC2 on retest with ouabain; actives 48% (n = 3,700); shares compounds with KCC2 mod; raw Tl+ flux slope (below DMSO = inhibition, above = activation) at 10 µM; AID 1717; HEK293-KCC2, thallium flux FluoZin2 fluorescence; bidirectional: low = inhibitor, high = activator;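 active = thallium flux slope beyond 3 SD from same-plate DMSO control mean in most replicates, usually higher, sometimes lower; inconclusive = repeat tests gave conflicting results; inactive = no significant difference from controls in most replicates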;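 also: slope of initial-normalized fluorescence between seconds 10 and 20 after thallium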
HEK counter2: acts in parental HEK cells, second KCC2 counter-screen. shares compounds with KCC2 mod. HEK293 parental, thallium flux FluoZin-2 fluorescence slope. thallium flux slope at 10 µM. actives 33% (n = 3,700);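 active = thallium flux slope above the same plate's solvent-control mean plus 3 SD in both duplicate wells; inconclusive = duplicate wells that disagreed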;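 also: run without ouabain in cells lacking the KCC2 cotransporter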
A number is an active result; . = inactive; ? = inconclusive; / = no result given; + = active, no number.

SMILES	WT yeast gro inh	Ins promoter up	Autophagy HCS	KCC2 mod	SKKanGAS inh	Rad51 HR inh	KCC2 secondary	KCC2 bumet counter	KCC2 secondary2	HEK293 Tl flux	KCC2 ouabain	HEK counter2
COCCCn1c(SCC(=O)Nc2nnc(C)s2)nnc1-c1ccoc1C	.	.	.	/	.	.	.	.	.	.	.	.
Cc1ccc(OCc2cc(C(=O)NC3CCc4ccccc43)no2)cn1 (centres undefined)	/	/	/	/	.	/	/	/	/	/	/	/
O=[N+]([O-])c1cncc([N+](=O)[O-])c1Nc1cccc(O)c1	/	/	/	/	.	/	/	/	/	/	/	/
O=c1c2ccc(Cl)cc2[nH]c(=S)n1Cc1cccnc1	.	.	.	3.6	.	/	0.013	0.03	.	0.015	.	0.011
O=C(NNS(=O)(=O)c1ccc(Br)cc1)c1csnn1	.	.	.	.	/	.	/	/	/	/	/	/
NS(=O)(=O)c1ccc(CCNC(=O)CSc2nc3ccccc3c(=O)n2CC2CCCO2)cc1 (centres undefined)	/	/	/	/	.	/	/	/	/	/	/	/
CC(/C=C1\SC(=S)N(NS(=O)(=O)c2ccc(C)cc2)C1=O)=C\c1ccccc1	/	.	/	99	78	/	.	0.1	0.072	0.083	0.08	0.071
CN1CCN(C(=O)c2cc(COc3c(F)cccc3F)on2)CC1c1ccccc1 (centres undefined)	79	.	.	-4	.	.	.	.	.	.	0.015	.
Cn1c(=O)[nH]c2ccc([N+](=O)[O-])nc21	.	.	.	.	.	.	/	/	/	/	/	/
O=C(O)c1ccccc1N/C=C\[N+](=O)[O-]	.	.	.	.	.	.	/	/	/	/	/	/
COC(=O)[C@H](CC(C)C)NC(=O)Nc1ccccc1F	/	.	/	.	.	.	/	/	/	/	/	/
Cc1cc(NC(=O)Nc2cc(Cl)sc2Cl)no1	/	/	/	/	.	/	/	/	/	/	/	/
O=C(Nc1ccc(Cl)cc1)N1CCC(CO)(Cc2ccccc2)CC1	.	.	.	-3.16	.	.	.	?	.	.	?	.
O=C1c2ccccc2C(Nc2ccc(S(=O)(=O)N3CCCCC3)cc2)N1Cc1ccco1 (centres undefined)	.	.	.	-5.1	.	.	.	.	?	0.0062	0.014	.
O=C(c1cc(COc2c(F)cccc2F)on1)N1CCC(c2ccncc2)CC1	.	.	.	/	.	.	?	0.0084	?	.	0.019	.
O=C1NCC(O)=C1C=NCCO	.	.	.	/	.	.	.	.	.	.	.	.
C=CCc1cc(/C=C2/NC(=O)N(CC(=O)OC)C2=O)cc(OC)c1O	.	.	.	.	.	.	/	/	/	/	/	/
Cc1oc(C(C)(C)C)c(CN2CCOCC2)c1C(=O)O	.	.	.	.	.	.	/	/	/	/	/	/
COCCNC(=O)c1ccc(CN2CCOCC2)cc1	.	.	.	.	.	.	/	/	/	/	/	/
COCc1cc(C)nc(OCC(=O)N/N=C/c2ccc(-c3cc([N+](=O)[O-])ccc3Cl)o2)c1C#N	.	/	.	6.8	.	.	.	0.015	.	0.024	0.027	0.021
COc1ccc(N2C(=O)C(OC(C)=O)C2c2ccc(C)cc2)cc1 (centres undefined)	.	.	.	.	.	/	/	/	/	/	/	/
NC(=O)COC(=O)/C=C/c1cccc(Br)c1	.	.	.	-7.7	.	.	.	.	.	.	.	.
O=C(Nc1nnc(C2CC2)s1)C1COc2ccccc2O1 (centres undefined)	.	.	.	.	.	.	/	/	/	/	/	/
S=c1[nH]nc(CSCCOc2ccc(Cl)cc2Cl)o1	/	.	/	162	.	.	.	0.056	?	0.033	0.056	.
CCC(=O)N1CCN(c2ccccc2NC(=O)COc2ccccc2Cl)CC1	.	.	.	/	.	.	.	?	.	?	.	.
SMILES	WT yeast gro inh	Ins promoter up	Autophagy HCS	KCC2 mod	SKKanGAS inh	Rad51 HR inh	KCC2 secondary	KCC2 bumet counter	KCC2 secondary2	HEK293 Tl flux	KCC2 ouabain	HEK counter2
CC(OC(=O)c1cc2sccc2n1C)C(=O)NCCc1ccccc1 (centres undefined)	.	.	.	-5.6	.	.	.	?	?	.	0.014	.
COc1ccc([C@@H]2Sc3ccccc3N(CCN(C)C)C(=O)[C@@H]2OC(C)=O)cc1	.	/	.	4.4	.	.	.	.	.	.	.	.
O=C(N/N=C/C(Br)=C/c1ccccc1)c1n[nH]c2c1CCC2	.	?	+	/	.	.	.	.	.	.	?	.
COc1ccc(N2CCN(C(=O)c3c(-c4c(F)cccc4Cl)noc3C)CC2)cc1	/	/	/	/	.	/	/	/	/	/	/	/
COc1cccc(-c2nc(CS(=O)(=O)CC(=O)NCCC(C)C)c(C)o2)c1	.	.	/	.	.	.	/	/	/	/	/	/
O=C(NCCC(=O)N1CCCC1)c1ccccc1Cl	/	/	/	/	.	/	/	/	/	/	/	/
O=C(c1cccc(S(=O)(=O)NCc2ccccc2)c1)N1CCN(Cc2ccccc2)CC1	.	.	.	-2.7	.	.	.	0.0061	.	.	.	.
Cc1cccc(OCC(=O)Nc2ccccc2N2CCCC2)c1C	/	/	/	/	.	/	/	/	/	/	/	/
C#CCNC(=O)C1=C[C@@H](c2cn(C(C)=O)c3ccccc23)C[C@@H](OCc2ccc(CO)cc2)O1	.	.	.	.	.	.	/	/	/	/	/	/
O=[N+]([O-])c1ccccc1/C=N/n1c(C2CCCCC2)n[nH]c1=S	58	.	.	11	.	.	.	0.033	.	0.024	0.031	0.019
CC1=Nc2ccccc2/C1=C/c1sc(=N)n(-c2nccs2)c1O	.	.	+	-3.6	98	.	.	0.00052	0.02	0.0049	0.0097	0.0071
Cc1nc(N2CCN(C(=O)c3ccc(Cl)cc3)CC2)c(C#N)c2c1COC(C)(C)C2	.	/	.	.	.	.	.	.	.	?	.	.
Cc1ccc(C2=NNC(=O)C(c3c[nH]c4ccccc34)C2)cc1 (centres undefined)	.	.	.	.	.	.	/	/	/	/	/	/
CC12CC3(C)CC(C)(C1)CC(C(=O)NC(=S)N1CCCC1)(C2)C3	.	/	.	7.9	.	.	.	0.0095	.	0.01	?	?
Oc1cccc2ccc(/C=C/c3cccs3)nc12	.	.	+	15	120	.	.	0.019	.	0.013	?	.
Fc1ccc(-n2ncc3c(SCc4cccnc4)ncnc32)cc1	.	.	.	21.3	.	.	.	0.0256	?	0.0292	0.0308	0.0232
